According to ChEMBL document CHEMBL3580644, “Synthesis of piperlongumine analogues and discovery of nuclear factor erythroid 2-related factor 2 (Nrf2) activators as potential neuroprotective agents” (J Med Chem, 2015):
Calls of active or inactive are those of the source. The calls are words filed in the database; no cut-off is given here.

Assays:
[1] = target: T1, Nuclear factor erythroid 2-related factor 2 (Rattus norvegicus) (UniProt O54968); test: Induction of Nrf2-mediated antioxidant genes expression in rat PC12 cells assessed as increase in NQO1 protein expression at 10 and 20 uM incubated for 20 hrs by Western blotting method; type: cell-based; conditions: PC-12
T1 sequence (whole entry): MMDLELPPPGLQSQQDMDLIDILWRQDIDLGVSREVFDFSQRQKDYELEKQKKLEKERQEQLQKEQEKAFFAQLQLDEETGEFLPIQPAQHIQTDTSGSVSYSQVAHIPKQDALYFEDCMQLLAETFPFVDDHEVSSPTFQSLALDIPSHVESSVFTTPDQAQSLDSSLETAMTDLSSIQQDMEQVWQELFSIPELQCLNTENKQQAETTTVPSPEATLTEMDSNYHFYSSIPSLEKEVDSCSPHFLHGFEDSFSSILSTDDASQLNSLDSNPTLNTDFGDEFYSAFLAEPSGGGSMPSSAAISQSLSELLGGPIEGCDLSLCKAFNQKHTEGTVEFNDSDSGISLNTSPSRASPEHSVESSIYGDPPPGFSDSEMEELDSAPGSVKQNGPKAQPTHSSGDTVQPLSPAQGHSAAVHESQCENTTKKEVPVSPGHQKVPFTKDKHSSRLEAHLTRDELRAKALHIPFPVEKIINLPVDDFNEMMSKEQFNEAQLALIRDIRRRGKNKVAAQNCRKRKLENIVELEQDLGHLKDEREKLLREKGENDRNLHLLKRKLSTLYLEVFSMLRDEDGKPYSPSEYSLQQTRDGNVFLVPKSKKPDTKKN

PC-12 [2] = test: Cytoprotection activity against H2O2-induced oxidative stress in rat PC12 cells assessed as GSH level at pre-incubated for 24 hrs before H2O2 exposure for 12 hrs; type: functional, cell-based
Outline: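 Total glutathione: cells extracted in KPE buffer (0.1% Triton X-100, 0.6% sulfosalicylic acid, 5 mM EDTA, 0.1 M PBS pH 7.5), sonicated on ice, centrifuged 3000 g 4 min at 4 °C; supernatant assayed enzymatically. PC12 cells 1×10^6 in 60-mm dishes, compound 24 h; stress lines add 500 μM H2O2 or 200 μM 6-OHDA 12 h.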

[3] = target: T1, Nuclear factor erythroid 2-related factor 2 (Rattus norvegicus); test: Induction of Nrf2 nuclear translocation in rat PC12 cells at 20 uM incubated for 2 to 8 hrs by Western blotting method; type: cell-based; conditions: PC-12
Outline: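 PC12 cells (1×10^6) in 60-mm dishes, 24 h, then 20 μM compound for 0, 2, 4 and 8 h; nuclear, cytosolic and whole-cell extracts prepared; Nrf2 detected by Western blot.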

PC-12 [4] = test: Cytoprotection activity against 6-OHDA-induced cytotoxicity in rat PC12 cells assessed as cell viability at 20 uM pre-incubated for 24 hrs before 6-OHDA exposure for 12 hrs by MTT assay; type: functional, cell-based
PC-12 [5] = test: Induction of antioxidant genes expression in rat PC12 cells assessed as increase in TrxR1 mRNA level at 20 uM incubated for 6 hrs by qRT-PCR method; type: functional, cell-based
Outline: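 PC12 cells (1×10^6 per 60-mm dish) seeded 1 day, then exposed to 20 μM compound for 0, 3, 6 and 12 h. Total RNA isolated and quantified by 260/280 absorbance. Transcripts measured by qRT-PCR, normalized to GAPDH internal control, compared against 0 h control. Means ± SD of three independent experiments.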

[6] = Antioxidant activity assessed as ABTS radical scavenging activity at 20 uM incubated for 30 mins by spectrophotometry; type: physicochemical; conditions: 0.5 h
[7] = target: T1, Nuclear factor erythroid 2-related factor 2 (Rattus norvegicus); test: Induction of Nrf2-mediated antioxidant genes expression in rat PC12 cells assessed as increase in HO1 protein expression at 10 and 20 uM incubated for 20 hrs by Western blotting method; type: cell-based; conditions: PC-12
PC-12 [8] = test: Cytoprotection activity against H2O2-induced oxidative stress in rat PC12 cells assessed as NQO1 activity at pre-incubated for 24 hrs before H2O2 exposure for 12 hrs by DCPIP dye reduction based spectrophotometry; type: functional, cell-based
Outline: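 NQO1: PC12 lysate in RIPA buffer, 5 μg protein into 20 mM Tris-HCl pH 7.4, 200 μM NADH, 40 μM DCPIP; A600 decrease read every 8 s for 2 min at room temperature ± 20 μM dicoumarol; dicoumarol-inhibitable rate used, expressed as % of DMSO control. Cells pretreated 24 h; stress lines then 500 μM H2O2 or 200 μM 6-OHDA 12 h.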

PC-12 [9] = test: Cytoprotection activity against H2O2-induced cytotoxicity in rat PC12 cells assessed as cell viability at 10 and 20 uM pre-incubated for 24 hrs before H2O2 exposure for 12 hrs in presence of shNrf2 by MTT assay; type: functional, cell-based
PC-12 [10] = test: Reduction in cytosolic Nrf2 protein level in rat PC12 cells at 20 uM incubated for 2 to 8 hrs by Western blotting method; type: functional, cell-based
Outline: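 Seeded at 1×10^6 cells per 60-mm dish for 24 h, PC12 cells were treated with 20 μM compound for 0, 2, 4 and 8 h. Whole-cell, cytosolic and nuclear protein extracts were then prepared and Nrf2 probed by Western blot.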

PC-12 [11] = test: Induction of antioxidant genes expression in rat PC12 cells assessed as increase in GCLC mRNA level at 20 uM incubated for 6 hrs by qRT-PCR method; type: functional, cell-based
Outline: (§1)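 PC12 cells, 1×10^6 per 60-mm dish, 1 day, then 20 μM compound for 0, 3, 6 and 12 h; total RNA isolated, quantified by 260/280 absorbance; mRNA by real-time RT-PCR normalized to GAPDH; mean ± SD of three independent experiments versus 0 h.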

PC-12 [12] = test: Cytoprotection activity against H2O2-induced apoptosis in rat PC12 cells assessed as reduction in caspase-3 activation at 10 and 20 uM pre-incubated for 24 hrs before H2O2 exposure for 24 hrs by colorimetric assay; type: functional, cell-based
Outline: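 Lysed in RIPA buffer (pH 7.5), protein by Bradford; caspase-3 measured colorimetrically with Ac-DEVD-pNA substrate, expressed as % of control; mean ± SD, three independent experiments.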

PC-12 [13] = test: Cytoprotection activity against H2O2-induced oxidative stress in rat PC12 cells assessed as reduction in ROS generation at 10 and 20 uM pre-incubated for 24 hrs before H2O2 exposure for 5 hrs by DCFH-DA dye based fluorescent microscopy; type: functional, cell-based
PC-12 [14] = test: Induction of antioxidant genes expression in rat PC12 cells assessed as increase in Trx1 mRNA level at 20 uM incubated for 6 hrs by qRT-PCR method; type: functional, cell-based; outline: as §1
PC-12 [15] = test: Induction of antioxidant defense system in rat PC12 cells assessed as increase in Trx activity level incubated for 24 hrs by recombinant rat TrxR1 based assay; type: functional, cell-based
Outline: (§2)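 Cellular Trx activity: extract with 20 μg protein incubated 30 min at 37 °C in 100 mM Tris-HCl pH 7.4 with 0.3 mM insulin, 660 μM NADPH, 3 mM EDTA, 60 nM recombinant rat TrxR1; stopped with 1 mM DTNB in 6 M guanidine-HCl pH 8.0; A412 minus TrxR-free blank; % of DMSO control.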

PC-12 [16] = test: Cytoprotection activity against H2O2-induced cytotoxicity in rat PC12 cells assessed as increase in cell viability pre-incubated for 24 hrs before H2O2 exposure for 12 hrs by MTT assay; type: functional, cell-based
PC-12 [17] = test: Cytoprotection activity against 6-OHDA-induced oxidative stress in rat PC12 cells assessed as Trx activity at pre-incubated for 24 hrs before 6-OHDA exposure for 12 hrs by recombinant rat TrxR1 based assay; type: functional, cell-based; outline: as §2

| SMILES | Activity [1] | Activity (PC-12 [2]) | Activity [3] | Activity (PC-12 [4]) | Activity (PC-12 [5]) | Activity [6] | Activity [7] | Activity (PC-12 [8]) | Activity (PC-12 [9]) | Activity (PC-12 [10]) | Activity (PC-12 [11]) | Activity (PC-12 [12]) | Activity (PC-12 [13]) | Activity (PC-12 [14]) | Activity (PC-12 [15]) | Activity (PC-12 [16]) | Activity (PC-12 [17]) |
| --- | --- | --- | --- | --- | --- | --- | --- | --- | --- | --- | --- | --- | --- | --- | --- | --- | --- |
| COc1ccc(/C=C/C(=O)N2CCCC2=O)cc1 | Active | Active | Active | Active | Active | Not Active | Active | Active | inactive | Active | Active | Dose-dependent effect | Dose-dependent effect | Active | Active | Dose-dependent effect | Active |
| COc1cc(/C=C/C(=O)N2CCCCC2=O)cc(OC)c1OC | Active | Active | Active | Active | Active | Not Active | Active | Active | inactive | Active | Active | Dose-dependent effect | Dose-dependent effect | Active | Active | Dose-dependent effect | Active |
